Measured values reported in ChEMBL document CHEMBL4834396, “Molecular Recognition and Imaging of Human Telomeric G-Quadruplex DNA in Live Cells: A Systematic Advancement of Thiazole Orange Scaffold To Enhance Binding Specificity and Inhibition of Gene Expression” (J Med Chem, 2021).
The source made the active and inactive calls. The calls are words filed in the database; no cut-off is given here.

Key:
[1] = tested on: Quadruplex DNA; assay: Binding affinity to telomeric Htg24 G-quadruplex DNA (unknown origin) assessed as decrease in peak intensity at guanine base G15 at 5 uM under pH condition 7.4 by spectrophotometric titration analysis; type: nucleic-acid assay
[2] = tested on: Quadruplex DNA [UNDEFINED MUTATION]; assay: Binding affinity to telomeric Htg24 G-quadruplex DNA T6G mutant (unknown origin) assessed as negative fluorescence signal at 5 uM under pH condition 7.4 by fluorescence titration analysis; type: nucleic-acid assay; conditions: Homo sapiens
Method in brief: (§1)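 Ligand held at 5 μM and mixed with each Htg24 point mutant in Tris-HCl buffer containing 60 mM KCl, pH 7.4. Fluorescence was read, and the signal change was computed as (F mutant − F wild type)/F wild type.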

[3] = tested on: Quadruplex DNA [UNDEFINED MUTATION]; assay: Effect on confirmation of telomeric Htg24 G-quadruplex DNA T6G mutant (unknown origin) assessed as hybrid topology at 5 uM at pH 7.4 by circular dichroism analysis; type: nucleic-acid assay; conditions: Homo sapiens
Method in brief: (§2)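 CD spectra recorded on G4-DNA and ligand, each at 5 μM, in 10 mM Tris-HCl, pH 7.4, with 60 mM KCl. Scan range 220–340 nm in a 1 mm quartz cuvette, 1 nm bandwidth and step, 0.5 s/point. Each spectrum is the average of three scans.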

[4] = tested on: Quadruplex DNA [UNDEFINED MUTATION]; assay: Effect on confirmation of telomeric Htg24 G-quadruplex DNA G16T mutant (unknown origin) assessed as parallel topology at 5 uM at pH 7.4 by circular dichroism analysis; type: nucleic-acid assay; conditions: Homo sapiens; method in brief: as §2
[5] = tested on: Quadruplex DNA; assay: Binding affinity to c-myc promoter G-quadruplex DNA Pu22 (unknown origin) assessed as equilibrium binding constant at 5 uM at 25 degreeC by […]; type: nucleic-acid assay
Method in brief: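 Fluorescence titration: ligand 5 μM in 10 mM Tris-HCl pH 7.4 with 60 mM KCl, nucleic acid added until saturation, 25 °C. Keq from nonlinear fit of F/F0 to an independent-site model.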

[6] = tested on: Quadruplex DNA [UNDEFINED MUTATION]; assay: Effect on confirmation of telomeric Htg24 G-quadruplex DNA T18G mutant (unknown origin) assessed as hybrid topology at 5 uM at pH 7.4 by circular dichroism analysis; type: nucleic-acid assay; conditions: Homo sapiens; method in brief: as §2
[7] = tested on: Quadruplex DNA; assay: Binding affinity to telomeric Htg24 G-quadruplex DNA (unknown origin) assessed as fold increase in fluorescence signal at 5 uM under pH condition 7.4 by fluorescence method; type: nucleic-acid assay
Method in brief: (§3)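 Ligand 5 μM with each nucleic acid at 15 μM in 10 mM Tris-HCl pH 7.4, 60 mM KCl; emission enhancement expressed as F/F0 against ligand without DNA.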

[8] = tested on: Quadruplex DNA [UNDEFINED MUTATION]; assay: Binding affinity to telomeric Htg24 G-quadruplex DNA G5C mutant (unknown origin) assessed as negative fluorescence signal at 5 uM under pH condition 7.4 by fluorescence titration analysis; type: nucleic-acid assay; conditions: Homo sapiens; method in brief: as §1
[9] = tested on: Quadruplex DNA [UNDEFINED MUTATION]; assay: Effect on confirmation of telomeric Htg24 G-quadruplex DNA A8G mutant (unknown origin) assessed as hybrid topology at 5 uM at pH 7.4 by circular dichroism analysis; type: nucleic-acid assay; conditions: Homo sapiens; method in brief: as §2
[10] = tested on: Quadruplex DNA; assay: Binding affinity to telomeric Htg24 G-quadruplex DNA (unknown origin) assessed as fluorescence quantum yield by fluorescence spectrophotometric method; type: nucleic-acid assay
Method in brief: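 Fluorescence quantum yield determined against fluorescein (Φ = 0.95) in 1% NaOH ethanol. Five increasing ligand concentrations added to fixed DNA, with absorbance and emission recorded for each.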

[11] = tested on: HeLa; assay: Downregulation of hTERC mRNA expression in human HeLa cells at 5 to 20 uM by qRT-PCR analysis; type: functional, cell-based; conditions: dose 5-20 µM
Method in brief: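 HeLa cells were treated with graded compound concentrations, then incubated 36 h. RNA was extracted with Trizol/chloroform, reverse transcribed and quantified by qRT-PCR. GAPDH served as internal control, with relative expression by the ΔΔCt method; three independent experiments, mean ± SD.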

[12] = tested on: Quadruplex DNA [UNDEFINED MUTATION]; assay: Binding affinity to telomeric Htg24 G-quadruplex DNA G15T mutant (unknown origin) assessed as fluorescence signal at 5 uM under pH condition 7.4 by fluorescence titration analysis; type: nucleic-acid assay; conditions: Homo sapiens
[13] = tested on: HeLa; assay: Induction of cellular senescence in human HeLa cells assessed as positive SA-beta-Gal cells at 0.5 to 4 uM incubated for 18 days by inverted fluorescence microscopic analysis; type: functional, cell-based; conditions: dose 0.5-4 µM, time 18.0 day
Method in brief: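 HeLa cells were exposed to compound for 18 days, with drug-containing medium replaced every three days. Cells were then fixed 15 min at room temperature and stained for β-galactosidase at 37 °C overnight. Stained cells were examined under an inverted microscope.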

[14] = tested on: Quadruplex DNA [UNDEFINED MUTATION]; assay: Binding affinity to telomeric Htg24 G-quadruplex DNA G15C mutant (unknown origin) assessed as fluorescence signal at 5 uM under pH condition 7.4 by fluorescence titration analysis; type: nucleic-acid assay; conditions: Homo sapiens
[15] = tested on: Quadruplex DNA; assay: Binding affinity to telomeric Htg24 G-quadruplex DNA (unknown origin) assessed as emission wavelength at 480 to 483 nm at pH 7.4 by spectrophotometric method; type: nucleic-acid assay
[16] = tested on: Quadruplex DNA [UNDEFINED MUTATION]; assay: Binding affinity to telomeric Htg24 G-quadruplex DNA G11A mutant (unknown origin) assessed as fluorescence signal at 5 uM under pH condition 7.4 by fluorescence titration analysis; type: nucleic-acid assay; conditions: Homo sapiens
[17] = tested on: Quadruplex DNA [UNDEFINED MUTATION]; assay: Binding affinity to telomeric Htg24 G-quadruplex DNA G23T mutant (unknown origin) assessed as fluorescence signal at 5 uM under pH condition 7.4 by fluorescence titration analysis; type: nucleic-acid assay; conditions: Homo sapiens; method in brief: as §1
[18] = tested on: Quadruplex DNA [UNDEFINED MUTATION]; assay: Binding affinity to telomeric Htg24 G-quadruplex DNA G17C mutant (unknown origin) assessed as negative fluorescence signal at 5 uM under pH condition 7.4 by fluorescence titration analysis; type: nucleic-acid assay; conditions: Homo sapiens
Method in brief: (§4)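 Ligand 5 μM mixed with wild-type or point-mutant Htg24 in Tris-HCl buffer with 60 mM KCl; signal change calculated as (F mutant − F wild type)/F wild type.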

[19] = molecular target: DNA; assay: Binding affinity to ds26 DNA (unknown origin) assessed as dissociation constant by isothermal titration calorimetric analysis; type: nucleic-acid assay
Method in brief: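 ITC at 25 °C: DNA preannealed at 95 °C for 5 min, cooled and held at 4 °C overnight, in 25 mM KH2PO4, 60 mM KCl, pH 7.4, 0.5% DMSO. DNA 10 μM in cell, ligand 500 μM in syringe; 19 injections of 4 s, 150 s apart, 750 rpm stirring; blank heat subtracted before model fitting.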

[20] = tested on: U-87 MG; assay: Antiproliferative activity against human U87 cells assessed as reduction in cell viability […] by MTT assay; type: functional, cell-based, U-87MG ATCC
[21] = tested on: Quadruplex DNA [UNDEFINED MUTATION]; assay: Binding affinity to telomeric Htg24 G-quadruplex DNA G22T mutant (unknown origin) assessed as negative fluorescence signal at 5 uM under pH condition 7.4 by fluorescence titration analysis; type: nucleic-acid assay; conditions: Homo sapiens; method in brief: as §1
[22] = tested on: Quadruplex DNA [UNDEFINED MUTATION]; assay: Binding affinity to telomeric Htg24 G-quadruplex DNA G17T mutant (unknown origin) assessed as negative fluorescence signal at 5 uM under pH condition 7.4 by fluorescence titration analysis; type: nucleic-acid assay; conditions: Homo sapiens; method in brief: as §4
[23] = tested on: Quadruplex DNA; assay: Binding affinity to telomeric Htg24 G-quadruplex DNA (unknown origin) at pH 7.4 by fluorescence titration analysis; type: nucleic-acid assay
[24] = tested on: Quadruplex DNA [UNDEFINED MUTATION]; assay: Binding affinity to telomeric Htg24 G-quadruplex DNA G22A mutant (unknown origin) assessed as negative fluorescence signal at 5 uM under pH condition 7.4 by fluorescence titration analysis; type: nucleic-acid assay; conditions: Homo sapiens; method in brief: as §1
[25] = tested on: i-motif DNA; assay: Binding affinity to promoter i-motif DNA (unknown origin) assessed as fluorescence signal at 5 uM under pH condition 7.4 by fluorescence method; type: nucleic-acid assay; method in brief: as §3
[26] = tested on: Quadruplex DNA [UNDEFINED MUTATION]; assay: Binding affinity to telomeric Htg24 G-quadruplex DNA G23C mutant (unknown origin) assessed as fluorescence signal at 5 uM under pH condition 7.4 by fluorescence titration analysis; type: nucleic-acid assay; conditions: Homo sapiens; method in brief: as §1

CN(C)c1ccc(/C=C/c2cc(/C=C3\Sc4ccccc4N3CCCN3CCOCC3)c3ccccc3[n+]2C)cc1.[I-]
Activity [1]: Active | Activity [2]: Active | Activity [3]: Active | Activity [4]: Active | Kb [5]: 309000 M⁻¹ | Activity [6]: Active | fold change (FC) [7]: 120 | Activity [8]: Active | Activity [9]: Active | Activity [10]: 0.217 | Activity [11]: Active | Activity [12]: inactive | Activity [13]: Active | Activity [14]: inactive | Activity [15]: 642 nm | Activity [16]: inactive | Activity [17]: inactive | Activity [18]: Active | Kd [19]: 2.97 µM | IC50 [20]: 15.2 µM | Activity [21]: Active | Activity [22]: Active | Activity [23]: Active | Activity [24]: Active | fold change (FC) [25]: 1 | Activity [26]: inactive
